ChEMBL document CHEMBL1158477, “Synthesis, in vivo evaluation, and molecular modeling studies of new pyrazolo[5,1-c][1,2,4]benzotriazine 5-oxide derivatives. Identification of a bifunctional hydrogen bond area related to the inverse agonism” (J Med Chem, 2009)
The source made the active and inactive calls. The rule behind the calls is not given here.

Tests used:
Mus musculus [1] = assay: Effect on motor coordination in CD1 albino mouse assessed as number of falls form rotarod at 10 mg/kg, po […] measured for 30 seconds after 30 mins of dosing by rotarod test; assay type: functional
Method in brief: (§1)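 Rota-rod in male CD-1 mice with a pretest. Test substance given po in 1% CMC; falls from the rotating rod counted over 30 s, assessed 30 min after treatment.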

Mus musculus [2] = assay: Effect on motor coordination in CD1 albino mouse assessed as number of falls form rotarod at 30 mg/kg, po […] measured for 30 seconds after 30 mins of drug infusion by rotarod test; assay type: functional; details: 30 mg/kg; method in brief: as §1
Mus musculus [3] = assay: Anticonvulsant activity against pentylenetetrazole-induced shock in CD1 albino mouse assessed as shock latency at 10 mg/kg, po preincubated for 30 mins before pentylenetetrazole challenge measured for 30 mins (RVb=253.1 +/- 13 seconds); assay type: functional
Mus musculus [4] = assay: Anticonvulsant activity against pentylenetetrazole-induced shock in CD1 albino mouse assessed as shock latency at 30 mg/kg, po preincubated for 30 mins before pentylenetetrazole challenge measured for 30 mins (RVb=253.1 +/- 13 seconds); assay type: functional; details: 30 mg/kg
Mus musculus [5] = assay: Anticonvulsant activity against pentylenetetrazole-induced convulsions in CD1 albino mouse assessed as convulsion latency at 10 mg/kg, po preincubated for 30 mins before pentylenetetrazole challenge measured for 30 mins (RVb=599 +/- 37.6 seconds); assay type: functional
Mus musculus [6] = assay: Anticonvulsant activity against pentylenetetrazole-induced convulsions in CD1 albino mouse assessed as convulsion latency at 30 mg/kg, po preincubated for 30 mins before pentylenetetrazole challenge measured for 30 mins (RVb=599 +/- 37.6 seconds); assay type: functional; details: 30 mg/kg
Mus musculus [7] = assay: Effect on spontaneous motility in CD1 albino mouse assessed as number of movement on plane board at 10 mg/kg, po after 30 mins by hole-board test; assay type: functional
Method in brief: (§2)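 Hole-board test in male CD-1 mice: animals placed singly on the board and allowed to explore panel and holes. Test run 30 min after po dosing in 1% CMC (10 mL/kg). Hole entries (curiosity) and plane movements (spontaneous motility) counted; 10 mice per group, compared with CMC controls.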

Mus musculus [8] = assay: Effect on spontaneous motility in CD1 albino mouse assessed as number of movement on plane board at 30 mg/kg, po after 30 mins by hole-board test; assay type: functional; details: 30 mg/kg; method in brief: as §2
Mus musculus [9] = assay: Effect on spontaneous motility in CD1 albino mouse assessed as number of movement on plane board at 50 mg/kg, po after 30 mins by hole-board test; assay type: functional; method in brief: as §2
Mus musculus [10] = assay: Effect on spontaneous motility in CD1 albino mouse assessed as number of movement on plane board at 100 mg/kg, po after 30 mins by hole-board test; assay type: functional; method in brief: as §2
Mus musculus [11] = assay: Effect on explorative capacity in CD1 albino mouse assessed as curiosity-related number of head plugging activity on hole at 10 mg/kg, po after 30 mins by hole-board test; assay type: functional; method in brief: as §2
Mus musculus [12] = assay: Effect on explorative capacity in CD1 albino mouse assessed as curiosity-related number of head plugging activity on hole at 30 mg/kg, po after 30 mins by hole-board test; assay type: functional; details: 30 mg/kg; method in brief: as §2
Mus musculus [13] = assay: Effect on explorative capacity in CD1 albino mouse assessed as curiosity-related number of head plugging activity on hole at 50 mg/kg, po after 30 mins by hole-board test; assay type: functional; method in brief: as §2
Mus musculus [14] = assay: Effect on explorative capacity in CD1 albino mouse assessed as curiosity-related number of head plugging activity on hole at 100 mg/kg, po after 30 mins by hole-board test; assay type: functional; method in brief: as §2
[15] = Displacement of [3H]flumazenil from GABAA/Benzodiazepine receptor in bovine brain; parameters: species or system Bos taurus
Method in brief: (§3)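 Bovine brain membranes; displacement of specific [3H]flumazenil (Ro15-1788) binding. Percent inhibition measured at 10 μM; Ki determined only when inhibition at that concentration exceeded 80%. Ki given as mean ± SEM of five determinations.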

Mus musculus [16] = assay: Anxiolytic activity in CD1 albino mouse at 10 mg/kg, po after 30 mins by light/dark box test; assay type: functional, organism-based; parameters: dose 10 mg/kg
Method in brief: (§4)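 Male CD-1 mice (22-24 g) given test substance po in 1% CMC (10 mL/kg), tested 30 min later in a light/dark box. Transfers between compartments and time spent in the illuminated side were measured. Values are mean ± SEM of 15-20 mice; compared with controls.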

Mus musculus [17] = assay: Anxiolytic activity in CD1 albino mouse at 30 mg/kg, po after 30 mins by light/dark box test; assay type: functional, organism-based; parameters: dose 30 mg/kg; method in brief: as §4
Mus musculus [18] = assay: Anxiolytic activity in CD1 albino mouse at 30 mg/kg, po after 30 mins by light/dark box test in presence of flumazenil; assay type: functional, organism-based; parameters: dose 30 mg/kg
Method in brief: (§5)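 Light/dark box in male CD-1 mice. Test substance given po in 1% CMC 30 min before the test, with flumazenil 100 mg/kg ip (saline) co-treatment. Transfers between compartments and time in the lit side recorded. Mean ± SEM of 15-20 mice.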

Mus musculus [19] = assay: Effect on learning and memory process in CD1 albino mouse assessed as decrease in retention latency at 10 mg/kg, po after 24 hrs by passive avoidance test; assay type: functional, organism-based; parameters: dose 10 mg/kg
Method in brief: (§6)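 Step-through passive avoidance in a two-compartment box (lit and dark compartments joined by a guillotine door). Male CD-1 mice dosed po (1% CMC) 30 min before training; retention tested 24 h later. Training and retention latencies recorded; mean ± SEM of 15-20 mice versus controls.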

Mus musculus [20] = assay: Effect on learning and memory process in CD1 albino mouse assessed as decrease in retention latency at 30 mg/kg, po after 24 hrs by passive avoidance test; assay type: functional, organism-based; parameters: dose 30 mg/kg; method in brief: as §6
Mus musculus [21] = assay: Effect on ethanol-induced sleeping time in CD1 albino mouse assessed as increase in duration of loss of righting reflex at 10 mg/kg, po preincubated 30 mins before ethanol challenge; assay type: functional, organism-based; parameters: dose 10 mg/kg
Mus musculus [22] = assay: Effect on ethanol-induced sleeping time in CD1 albino mouse assessed as increase in duration of loss of righting reflex at 30 mg/kg, po preincubated 30 mins before ethanol challenge; assay type: functional, organism-based; parameters: dose 30 mg/kg
Bos taurus = species on record: Bos taurus; assay: Displacement of [3H]flumazenil from GABAA/Benzodiazepine receptor in bovine brain at 10 uM; method in brief: as §3
Mus musculus [23] = assay: Effect on motor coordination in CD1 albino mouse assessed as number of falls form rotarod at 3 mg/kg, po administered 60 mins before test measured for 30 seconds after 30 mins of drug infusion by rotarod test; assay type: functional; method in brief: as §1
Mus musculus [24] = assay: Anticonvulsant activity against pentylenetetrazole-induced shock in CD1 albino mouse assessed as shock latency at 3 mg/kg, po preincubated for 30 mins before pentylenetetrazole challenge measured for 30 mins (RVb=253.1 +/- 13 seconds); assay type: functional
Mus musculus [25] = assay: Anticonvulsant activity against pentylenetetrazole-induced convulsions in CD1 albino mouse assessed as convulsion latency at 3 mg/kg, po preincubated for 30 mins before pentylenetetrazole challenge measured for 30 mins (RVb=599 +/- 37.6 seconds); assay type: functional
Mus musculus [26] = assay: Effect on spontaneous motility in CD1 albino mouse assessed as number of movement on plane board at 3 mg/kg, po after 30 mins by hole-board test; assay type: functional; method in brief: as §2
Mus musculus [27] = assay: Effect on explorative capacity in CD1 albino mouse assessed as curiosity-related number of head plugging activity on hole at 3 mg/kg, po after 30 mins by hole-board test; assay type: functional; method in brief: as §2
Mus musculus [28] = assay: Anxiogenic activity in CD1 albino mouse at 1 mg/kg, po after 30 mins by light/dark box test; assay type: functional, organism-based; parameters: dose 1 mg/kg; method in brief: as §4
Mus musculus [29] = assay: Anxiogenic activity in CD1 albino mouse at 3 mg/kg, po after 30 mins by light/dark box test; assay type: functional, organism-based; parameters: dose 3 mg/kg; method in brief: as §4
Mus musculus [30] = assay: Anxiogenic activity in CD1 albino mouse at 10 mg/kg, po after 30 mins by light/dark box test; assay type: functional, organism-based; parameters: dose 10 mg/kg; method in brief: as §4
Mus musculus [31] = assay: Anxiogenic activity in CD1 albino mouse at 30 mg/kg, po after 30 mins by light/dark box test; assay type: functional, organism-based; parameters: dose 30 mg/kg; method in brief: as §4
Mus musculus [32] = assay: Effect on learning and memory process in CD1 albino mouse assessed as improvement in retention latency at 1 mg/kg, po after 24 hrs by passive avoidance test; assay type: functional, organism-based; parameters: dose 1 mg/kg; method in brief: as §6
Mus musculus [33] = assay: Effect on learning and memory process in CD1 albino mouse assessed as improvement in retention latency at 3 mg/kg, po after 24 hrs by passive avoidance test; assay type: functional, organism-based; parameters: dose 3 mg/kg; method in brief: as §6
Mus musculus [34] = assay: Effect on ethanol-induced sleeping time in CD1 albino mouse assessed as increase in duration of loss of righting reflex at 3 mg/kg, po preincubated 30 mins before ethanol challenge; assay type: functional, organism-based; parameters: dose 3 mg/kg
Mus musculus [35] = assay: Anxiogenic activity in CD1 albino mouse at 3 mg/kg, po after 30 mins by light/dark box test in presence of flumazenil; assay type: functional, organism-based; parameters: dose 3 mg/kg; method in brief: as §5
Mus musculus [36] = assay: Anxiolytic activity in CD1 albino mouse at 3 mg/kg, po after 30 mins by light/dark box test; assay type: functional, organism-based; parameters: dose 3 mg/kg; method in brief: as §4
Mus musculus [37] = assay: Effect on learning and memory process in CD1 albino mouse assessed as improvement in retention latency at 10 mg/kg, po after 24 hrs by passive avoidance test; assay type: functional, organism-based; parameters: dose 10 mg/kg; method in brief: as §6

SMILES | Ki [15] [nM] | Activity (Mus musculus [16]) | Activity (Mus musculus [21]) | Activity (Bos taurus) [%] | Activity (Mus musculus [23]) | Activity (Mus musculus [1]) | Activity (Mus musculus [24]) [s] | Activity (Mus musculus [3]) [s] | Activity (Mus musculus [25]) [s] | Activity (Mus musculus [5]) [s] | Activity (Mus musculus [26]) | Activity (Mus musculus [7]) | Activity (Mus musculus [27]) | Activity (Mus musculus [11]) | Activity (Mus musculus [33]) | Activity (Mus musculus [34]) | further results
CC(Oc1ccc2c(c1)n1ncc(I)c1n[n+]2[O-])c1ccccc1 (stereo in doubt; (+)-16) [listing 1 of 2 here] | 605 |  |  |  |  |  |  |  |  |  |  |  |  |  |  |  | Activity (Mus musculus [1]; 10 mg/kg): 2.5; Activity (Mus musculus [2]): 1.3; Activity (Mus musculus [3]; 10 mg/kg): 543.7 s; Activity (Mus musculus [4]): 345.3 s; Activity (Mus musculus [5]; 10 mg/kg): 733.5 s; Activity (Mus musculus [6]): 607.7 s; Activity (Mus musculus [7]; 10 mg/kg): 55.5; Activity (Mus musculus [8]): 59.7; Activity (Mus musculus [9]): 62.9; Activity (Mus musculus [10]): 80; Activity (Mus musculus [11]; 10 mg/kg): 25.1; Activity (Mus musculus [12]): 31.9; Activity (Mus musculus [13]): 39.3; Activity (Mus musculus [14]): 30.4
CC(Oc1ccc2c(c1)n1ncc(I)c1n[n+]2[O-])c1ccccc1 (stereo in doubt; (+)-16) [listing 2 of 2 here] |  | Active | Active | > 80 |  |  |  |  |  |  |  |  |  |  |  |  | Activity (Mus musculus [17]): Active; Activity (Mus musculus [18]): inactive; Activity (Mus musculus [19]): Active; Activity (Mus musculus [20]): Active; Activity (Mus musculus [22]): Active
[O-][n+]1nc2c(I)cnn2c2cc(Oc3ccccc3)ccc21 | 8.6 |  | Active | > 80 | 0.9 | 0.6 | 264.7 | 243.6 | 516.1 | 345.5 | 73.2 | 63.8 | 38 | 39.8 | Active | Active | Activity (Mus musculus [28]): Active; Activity (Mus musculus [29]): Active; Activity (Mus musculus [30]): Active; Activity (Mus musculus [31]): Active; Activity (Mus musculus [32]): Active; Activity (Mus musculus [35]): inactive
[O-][n+]1nc2c(I)cnn2c2cc(OCc3ccncc3)ccc21 | 1.3 | inactive | inactive | > 80 | 1.4 | 2.3 | 183 | 299 | 565.8 | 610.9 | 93.9 | 85.1 | 35.5 | 36.9 | Active | inactive | Activity (Mus musculus [36]): inactive; Activity (Mus musculus [37]): Active
